Source: ChEMBL document CHEMBL1949626, “Ultrasound-assisted bismuth nitrate-induced green synthesis of novel pyrrole derivatives and their biological evaluation as anticancer agents” (Eur J Med Chem, 2012)
Activity calls are given as the source filed them. No cut-off for these calls is given here.

Columns and labels:
HT-29 = assay: Cytotoxicity against human HT-29 cells after 48 hrs by sulforhodamine B assay; type: functional, cell-based; settings: HT-29, 48 h
Method in brief: (§1)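 Cells seeded at 5000/well, incubated overnight at 37 °C, then exposed 48 h to 0.1 µM-100 µM compound from DMSO stock (final DMSO ≤0.25%); 0.25% DMSO vehicle and 10 μM doxorubicin controls. Fixed, stained with sulforhodamine B, absorbance normalized to untreated cells; 4-parameter logistic fit gives IC50, mean ± SD of two independent assays.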

HepG2 [1] = assay: Cytotoxicity against human HepG2 cells after 48 hrs by sulforhodamine B assay; type: functional, cell-based; settings: HepG2, 48 h; method in brief: as §1
HeLa = assay: Cytotoxicity against human HeLa cells after 48 hrs by sulforhodamine B assay; type: functional, cell-based; method in brief: as §1
Caco-2 = assay: Cytotoxicity against human Caco2 cells after 48 hrs by sulforhodamine B assay; type: functional, cell-based; settings: Caco-2, 48 h; method in brief: as §1
HepG2 [2] = assay: Cytotoxicity against human HepG2 cells at 2 times IC50 after 48 hrs by sulforhodamine B assay; type: functional
Method in brief: (§2)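 HepG2 seeded at 5000 cells/well and treated at twice each compound's calculated IC50 for 24, 48 or 72 h. Cells fixed and viability read by SRB absorbance, normalized to untreated. Three independent experiments run in duplicate; mean ± SD.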

NIH3T3 = assay: Cytotoxicity against […] cells after 48 hrs by sulforhodamine B assay; type: functional, cell-based; settings: Mus musculus, NIH3T3, 48 h; method in brief: as §1
HepG2 [3] = assay: Cytotoxicity against human HepG2 cells at 2 times IC50 after 72 hrs by sulforhodamine B assay; type: functional; method in brief: as §2
HepG2 [4] = assay: Induction of apoptosis in human HepG2 cells assessed as increase in caspase3/7 activity; type: functional, cell-based
Hepa1-6 [5] = assay: Cytotoxicity against […] cells at 2.5 to 5 uM after 48 hrs by MTS assay; type: functional, cell-based
Method in brief: (§3)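 Fresh CD-1 mouse hepatocytes (Williams' E medium) or Hepa1-6 (DMEM, 10% FBS), plated, incubated overnight at 37 °C; media refreshed, then 0.5, 2.5, 5 and 10 μM compound for 48 h. MTS reagent added for 4 h at 37 °C, 5% CO2; A490 normalized to untreated cells. Two independent experiments in duplicate, mean ± SD.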

[6] = Cytotoxicity against […] cells after 48 hrs by sulforhodamine B assay; type: functional, cell-based; settings: Hepa1-6, 48 h; method in brief: as §1
HepG2 [7] = assay: Induction of apoptosis in human HepG2 cells assessed as increase in DNA fragmentation by TUNEL assay; type: functional, cell-based
Hepatocyte = assay: Cytotoxicity against CD1 mouse hepatocytes at 10 uM after 48 hrs by MTS assay; type: cell-based; method in brief: as §3
HepG2 [8] = assay: Inhibition of anchorage-independent growth of human HepG2 cells at 12.5 uM after 7 days by soft agar colony formation assay; type: functional; settings: HepG2, 168 h, read-out: GI
Method in brief: (§4)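 HepG2 at 5000 cells/well in top soft agar, exposed to compound for 7 days with compound and fresh medium replaced once on day 4. Agar solubilized on day 7 and cells quantified by fluorescence (485–520 nm filters). Duplicate wells per dose, SD shown.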

HepG2 [9] = assay: Inhibition of anchorage-independent growth of human HepG2 cells at 25 uM after 7 days by soft agar colony formation assay; type: functional; settings: HepG2, 168 h, read-out: GI; method in brief: as §4
HepG2 [10] = assay: Cytotoxicity against human HepG2 cells at 2 times IC50 after 24 hrs by sulforhodamine B assay; type: functional; method in brief: as §2
[11] = Cytotoxicity against mouse Hepa1-6 cells after 48 hrs by sulforhodamine B assay; settings: Hepa1-6, 48 h
[12] = Cytotoxicity against mouse Hepa1-6 cells at 50 uM after 48 hrs by sulforhodamine B assay
Hepa1-6 [13] = assay: Cytotoxicity against mouse Hepa1-6 cells at 2.5 to 5 uM after 48 hrs by MTS assay

## c1cc2ccc3ccc(-n4cccc4)c4ccc(c1)c2c34
HT-29
  IC50: 24.3 µM
HepG2 [1]
  IC50: > 50 µM
HeLa
  IC50: 17.7 µM
Caco-2
  IC50: > 50 µM

## c1ccc2c(c1)ccc1cc(-n3cccc3)ccc12
HepG2 [2]
  Activity: >50%
NIH3T3
  IC50: 2.1 µM
HepG2 [3]
  Activity: >50%
HT-29
  IC50: > 50 µM
HepG2 [1]
  IC50: 13.4 µM
HepG2 [4]
  Activity: inactive
HeLa
  IC50: > 50 µM
Hepa1-6 [5]
  Activity: Active
[6]
  IC50: 3.9 µM
Caco-2
  IC50: > 50 µM
HepG2 [7]
  Activity: inactive
Hepatocyte
  Activity: Non-toxic
HepG2 [8]
  inhibition of growth at 12.5 µM: > 80%
HepG2 [9]
  inhibition of growth at 25 µM: > 60%
HepG2 [10]
  Activity: 20%

## c1ccn(C23CC4CC(CC(C4)C2)C3)c1
[11]
  IC50: 19.9 µM
NIH3T3
  IC50: 24 µM
HT-29
  IC50: 11.9 µM
HepG2 [1]
  IC50: 38.6 µM
HeLa
  IC50: 12.9 µM
Caco-2
  IC50: > 50 µM

## c1ccc2c(c1)ccc1c3ccccc3c(-n3cccc3)cc21
[11]
  IC50: 0.7 µM
NIH3T3
  IC50: > 50 µM
HT-29
  IC50: > 50 µM
HepG2 [1]
  IC50: > 50 µM
HeLa
  IC50: > 50 µM
[12]
  Activity: 50%
Caco-2
  IC50: > 50 µM

## c1cnc2c(c1)cc(-n1cccc1)c1cccnc12
HepG2 [2]
  Activity: >50%
[11]
  IC50: 3.4 µM
NIH3T3
  IC50: 1.9 µM
HepG2 [3]
  Activity: >50%
HT-29
  IC50: 4.2 µM
HepG2 [1]
  IC50: 3 µM
HepG2 [4]
  Activity: inactive
HeLa
  IC50: 27.9 µM
HepG2 [7]
  Activity: inactive
Hepatocyte
  Activity: Non-toxic
HepG2 [8]
  inhibition of growth at 12.5 µM: > 80%
HepG2 [9]
  inhibition of growth at 25 µM: > 60%
HepG2 [10]
  Activity: 20%
Hepa1-6 [13]
  Activity: Active
